Measured values: PMC3641321 (Blood Cancer Journal, 2013)
“And” between values parts separate entries of the source, which are not always exact repeats. Identical values can stand only once. “Also recorded” adds a separate entry of the source. Marks after values point to notes of the source that are not given here. Values belong to the molecule of their own block, whether it stands above or below them.

What was measured:
[1] = target: IL-3-activated wild-type JAK2 (Homo sapiens, UniProt O60674); assay: AlphaScreen SureFire pSTAT5 assay, IL-3-stimulated Ba/F3 wild-type JAK2; type: cell-based
JAK2V617F [2] = target: T1, JAK2V617F (Homo sapiens, UniProt O60674, V617F); assay: AlphaScreen SureFire pSTAT5 assay, Ba/F3-JAK2V617F; type: cell-based
TEL-JAK3 = TEL-JAK3 (Homo sapiens, UniProt P41212+P52333); assay: AlphaScreen SureFire pSTAT5 assay, Ba/F3 TEL-JAK3; type: cell-based
[3] = tested on: Ba/F3 cells expressing JAK2V617F; assay: MTS cell proliferation assay, Ba/F3 JAK2V617F; type: cell-based, murine; conditions: Mus musculus, BaF3, 72 h, read-out: Cell proliferation assay V617F IC50±s.d.
TEL-JAK1 = TEL-JAK1 (Homo sapiens, UniProt P23458+P41212); assay: AlphaScreen SureFire pSTAT5 assay, Ba/F3 TEL-JAK1; type: cell-based
TEL-JAK2 = TEL-JAK2 (Homo sapiens, UniProt O60674+P41212); assay: AlphaScreen SureFire pSTAT5 assay, Ba/F3 TEL-JAK2; type: cell-based
JAK3 = target: T2, JAK3 (Homo sapiens, UniProt P52333); assay: JAK LanthaScreen Kinase Assay; conditions: second-tier biochemical / LanthaScreen assay
T2 sequence (P52333 1-1124): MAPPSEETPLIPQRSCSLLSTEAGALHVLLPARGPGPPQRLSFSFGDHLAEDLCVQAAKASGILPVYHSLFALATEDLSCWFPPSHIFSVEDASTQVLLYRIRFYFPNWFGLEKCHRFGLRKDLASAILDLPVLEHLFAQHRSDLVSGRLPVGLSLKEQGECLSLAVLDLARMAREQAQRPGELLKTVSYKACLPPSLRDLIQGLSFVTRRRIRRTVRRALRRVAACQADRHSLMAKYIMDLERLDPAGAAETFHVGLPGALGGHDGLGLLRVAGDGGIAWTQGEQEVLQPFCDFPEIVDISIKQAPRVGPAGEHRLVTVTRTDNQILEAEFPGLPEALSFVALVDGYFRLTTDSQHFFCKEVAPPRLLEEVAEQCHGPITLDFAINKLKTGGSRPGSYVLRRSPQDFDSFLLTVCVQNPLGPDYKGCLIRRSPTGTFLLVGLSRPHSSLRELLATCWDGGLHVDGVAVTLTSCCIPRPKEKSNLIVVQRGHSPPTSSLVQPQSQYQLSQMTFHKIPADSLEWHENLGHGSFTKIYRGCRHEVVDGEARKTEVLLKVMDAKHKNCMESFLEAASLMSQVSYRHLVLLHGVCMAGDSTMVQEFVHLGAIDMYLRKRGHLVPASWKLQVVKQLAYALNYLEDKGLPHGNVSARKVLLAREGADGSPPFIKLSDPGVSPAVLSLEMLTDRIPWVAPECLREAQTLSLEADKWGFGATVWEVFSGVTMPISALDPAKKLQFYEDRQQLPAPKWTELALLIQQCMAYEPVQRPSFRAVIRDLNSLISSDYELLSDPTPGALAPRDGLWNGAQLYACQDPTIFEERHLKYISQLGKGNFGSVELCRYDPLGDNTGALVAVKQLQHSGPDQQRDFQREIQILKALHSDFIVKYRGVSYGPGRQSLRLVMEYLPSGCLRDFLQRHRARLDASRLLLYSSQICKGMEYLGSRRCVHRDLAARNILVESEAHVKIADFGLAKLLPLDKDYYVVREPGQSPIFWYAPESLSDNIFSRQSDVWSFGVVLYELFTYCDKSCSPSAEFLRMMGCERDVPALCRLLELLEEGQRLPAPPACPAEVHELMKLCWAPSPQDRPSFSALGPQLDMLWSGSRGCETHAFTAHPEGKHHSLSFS

JAK3/JAK1 heterodimer = JAK3/JAK1 heterodimer (Homo sapiens, UniProt P23458+P52333); assay: Cellomics pSTAT5 assay, IL-2-stimulated NK-92 cells; type: cell-based
Method in brief: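 NK-92 cells were kept overnight in MEM Alpha with 0.3% FBS and 0.3% horse serum, then plated with DMSO or a 10-point 1:3 dilution series (20 to 0.001 μM) for 10 min. IL-2 (0.5 μg/ml) was then added for 20 min. Cells were fixed, stained for pSTAT5 (pY694) with Alexa Fluor 647 and Hoechst, and imaged. IC50 came from a four-parameter logistic fit.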

JAK2 [4] = target: T3, JAK2 (Homo sapiens, UniProt O60674); assay: JAK LanthaScreen Kinase Assay; conditions: Biochemical measurement of JAK inhibition, JAK2 IC50±s.d., Table 1
[5] = tested on: cytotoxic T-cells, CD3+CD8a+; assay: 14-day rat immunotoxicology, flow cytometry; type: in vivo, Sprague-Dawley rats; conditions: for Change in cytotoxic T-cells, CD3+CD8a+, peripheral blood / Change in cytotoxic T-cells, CD3+CD8a+, spleen: gavage, Compound 1 15 mg/kg, Compound 2 (LY2784544) 30 mg/kg; for Percentage of T-cytotoxic cells (peripheral blood and splenic): pharmacologically active exposures, result in words
wild-type JAK2 = wild-type JAK2 (Homo sapiens, UniProt O60674); assay: Western blot pSTAT5, IL-3-stimulated Ba/F3 wild-type JAK2; type: cell-based; conditions: Ba/F3 wild-type JAK2, 50 and 200 nM
[6] = 14-day rat pilot toxicology study; type: in vivo; conditions: 30, 60, or 100 mg/kg
JAK2 [7] = target: T3, JAK2; assay: Cellomics pSTAT5 assay, EPO-stimulated TF-1 cells; type: cell-based
Method in brief: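 TF-1 cells were starved overnight in RPMI with 0.6% FBS, then plated at 2 × 10^5 cells/well with DMSO or a 10-point 1:3 dilution series (20 to 0.001 μM). After 10 min, erythropoietin (1.6 units/ml) was added for 20 min. Cells were fixed, stained with anti-pSTAT5 (pY694) Alexa Fluor 647 and Hoechst, and imaged. IC50 came from a four-parameter logistic fit.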

[8] = tested on: Ba/F3 cells expressing JAK2V617F; assay: Caspase-Glo 3/7 apoptosis assay; type: cell-based, murine; conditions: Mus musculus, BaF3, 18 h, read-out: Induction of apoptosis EC50 (Caspase3/7-glo)
JAK2 R564Q = JAK2 R564Q (Homo sapiens, UniProt O60674, R564Q); assay: Western blot pSTAT5, HEK293T JAK2 R564Q; type: cell-based; conditions: HEK293 cells expressing JAK2 R564Q, 1 h
[9] = tested on: JAK2V617F signaling in Ba/F3-JAK2V617F-GFP ascitic tumor cells; assay: In vivo target inhibition, pSTAT5 in mouse ascitic tumor model; set-up: species or system SCID mice
Method in brief: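 Ascitic tumors were grown in CB17 SCID mice for 7 days after intraperitoneal implantation of 1 × 10^7 Ba/F3-JAK2V617F-GFP cells. A single oral gavage dose (2.5–80.0 mg/kg, six animals/group) was given and tumor cells were collected 30 min later. For time courses, 20, 40 or 80 mg/kg was given with collection at 0.25–6.0 h. Cells were fixed, stained 2 h for pSTAT5 (pY694), and analysed by flow cytometry. Statistics used ANOVA with Dunnett's test and a four-parameter logistic fit.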

JAK2 H538Q = JAK2 H538Q (Homo sapiens, UniProt O60674, H538Q); assay: Western blot pSTAT5, HEK293T JAK2 H538Q; type: cell-based; conditions: HEK293 cells expressing JAK2 H538Q, 1 h
[10] = tested on: Ba/F3-JAK2V617F-GFP tumor burden; assay: 14-day in vivo efficacy, JAK2V617F-induced mouse MPN model; set-up: species or system SCID mice
Method in brief: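 SCID mice received 1 × 10^7 Ba/F3-JAK2V617F-GFP cells intravenously (six mice/group). Twice-daily oral gavage at 2.5–80.0 mg/kg started 7 days after infusion and ran 14 days. Endpoints were complete blood counts from cardiac puncture, spleen weight, and FACS of splenocytes for total number and percentage of GFP-positive cells. Dunnett's test at α=0.05.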

JAK2V617F [11] = target: T1, JAK2V617F; assay: Western blot pSTAT5, Ba/F3 JAK2V617F; type: cell-based; conditions: 50 nM–20 μM, 2 h
JAK2V617F [12] = target: T1, JAK2V617F; assay: Western blot pSTAT5, HEK293T JAK2V617F; type: cell-based; conditions: HEK293 cells expressing JAK2V617F, 1 h
[13] = tested on: Ba/F3-JAK2V617F-GFP tumor cells, erythroid progenitors, peripheral blood counts; assay: 8-day mouse hematologic disease model, hematopoiesis; type: in vivo, SCID mice; conditions: result in words
Method in brief: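 This was an 8-day version of the intravenous Ba/F3-JAK2V617F-GFP SCID mouse model. Dosing at 5, 20, 40 or 80 mg/kg began one day before tumor cell infusion and continued twice daily for 8 days. Splenocytes were analysed by FACS for GFP-positive tumor cells and for erythroid progenitors stained with Ter119-APC and CD71-PE, with 7-AAD excluding nonviable cells. Peripheral blood counts were also taken.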

JAK2Y931C = JAK2Y931C (Homo sapiens, UniProt O60674, Y931C); assay: Western blot pSTAT5, HEK293T JAK2Y931C; type: cell-based; conditions: HEK293 cells expressing JAK2Y931C, 1 h
Chain of JAK2Y931C (O60674 whole entry Y931C): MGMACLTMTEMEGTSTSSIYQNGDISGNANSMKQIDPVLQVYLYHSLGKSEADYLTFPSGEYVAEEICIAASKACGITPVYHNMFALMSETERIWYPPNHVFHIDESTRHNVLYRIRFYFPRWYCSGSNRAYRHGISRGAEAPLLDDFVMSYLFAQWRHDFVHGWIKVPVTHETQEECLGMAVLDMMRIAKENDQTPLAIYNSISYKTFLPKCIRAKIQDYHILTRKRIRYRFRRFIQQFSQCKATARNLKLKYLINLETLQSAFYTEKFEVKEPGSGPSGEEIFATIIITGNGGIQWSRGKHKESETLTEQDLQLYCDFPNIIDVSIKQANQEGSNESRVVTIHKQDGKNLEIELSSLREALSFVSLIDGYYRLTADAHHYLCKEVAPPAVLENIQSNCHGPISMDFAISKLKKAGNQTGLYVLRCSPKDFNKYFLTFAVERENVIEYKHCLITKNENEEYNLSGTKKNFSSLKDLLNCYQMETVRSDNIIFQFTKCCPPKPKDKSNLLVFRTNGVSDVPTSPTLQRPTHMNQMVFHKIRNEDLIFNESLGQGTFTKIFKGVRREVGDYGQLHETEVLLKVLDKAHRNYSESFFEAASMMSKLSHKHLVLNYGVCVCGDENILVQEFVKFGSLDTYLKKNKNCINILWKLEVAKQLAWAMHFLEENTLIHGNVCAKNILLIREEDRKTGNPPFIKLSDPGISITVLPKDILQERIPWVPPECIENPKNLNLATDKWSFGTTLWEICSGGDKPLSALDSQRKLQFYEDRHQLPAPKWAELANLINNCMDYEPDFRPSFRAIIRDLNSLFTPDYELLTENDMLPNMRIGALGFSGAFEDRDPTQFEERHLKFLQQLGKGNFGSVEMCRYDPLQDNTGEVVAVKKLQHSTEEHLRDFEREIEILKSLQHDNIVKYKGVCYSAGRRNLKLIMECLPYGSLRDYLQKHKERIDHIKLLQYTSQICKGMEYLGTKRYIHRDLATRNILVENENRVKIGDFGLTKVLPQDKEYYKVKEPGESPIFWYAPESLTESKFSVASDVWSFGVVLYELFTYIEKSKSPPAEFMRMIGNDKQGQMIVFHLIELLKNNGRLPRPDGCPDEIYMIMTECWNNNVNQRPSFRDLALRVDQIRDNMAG

T1 sequence (O60674 whole entry V617F): as the sequence (O60674 whole entry Y931C) above, with V617F, C931Y counted along it
T3 sequence (O60674 whole entry): as the sequence (O60674 whole entry Y931C) above, with C931Y counted along it
Chain of JAK3/JAK1 heterodimer (P23458 whole entry, one chain of several): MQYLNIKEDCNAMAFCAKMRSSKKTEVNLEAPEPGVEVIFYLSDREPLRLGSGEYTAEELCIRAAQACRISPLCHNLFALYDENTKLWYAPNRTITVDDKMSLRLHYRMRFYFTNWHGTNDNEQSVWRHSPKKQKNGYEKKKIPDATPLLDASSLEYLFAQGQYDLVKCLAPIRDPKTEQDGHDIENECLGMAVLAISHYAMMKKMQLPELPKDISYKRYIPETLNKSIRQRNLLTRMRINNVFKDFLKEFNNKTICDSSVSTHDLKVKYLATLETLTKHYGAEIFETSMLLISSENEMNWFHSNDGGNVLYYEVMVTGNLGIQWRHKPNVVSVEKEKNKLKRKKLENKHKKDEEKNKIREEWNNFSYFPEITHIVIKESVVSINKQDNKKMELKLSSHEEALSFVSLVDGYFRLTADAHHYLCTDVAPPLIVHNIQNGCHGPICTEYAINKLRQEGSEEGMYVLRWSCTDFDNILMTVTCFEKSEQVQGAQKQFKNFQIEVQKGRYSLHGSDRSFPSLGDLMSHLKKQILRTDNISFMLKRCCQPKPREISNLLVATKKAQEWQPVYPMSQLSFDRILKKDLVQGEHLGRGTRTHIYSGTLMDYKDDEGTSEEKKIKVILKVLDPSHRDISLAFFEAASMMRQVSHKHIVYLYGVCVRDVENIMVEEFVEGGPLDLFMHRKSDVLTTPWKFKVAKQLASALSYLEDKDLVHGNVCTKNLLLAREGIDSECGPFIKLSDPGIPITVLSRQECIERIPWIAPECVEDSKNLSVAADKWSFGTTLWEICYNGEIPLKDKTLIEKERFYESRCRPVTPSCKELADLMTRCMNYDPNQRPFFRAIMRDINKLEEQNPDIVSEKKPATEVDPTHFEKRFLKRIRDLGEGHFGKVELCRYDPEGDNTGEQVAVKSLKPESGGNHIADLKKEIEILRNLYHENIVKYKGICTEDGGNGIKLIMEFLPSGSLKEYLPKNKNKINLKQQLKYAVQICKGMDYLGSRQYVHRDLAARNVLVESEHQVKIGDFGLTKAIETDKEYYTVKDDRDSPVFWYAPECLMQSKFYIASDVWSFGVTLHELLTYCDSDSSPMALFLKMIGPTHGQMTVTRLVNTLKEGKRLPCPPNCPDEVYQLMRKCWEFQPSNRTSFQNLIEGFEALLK
Chain of JAK3/JAK1 heterodimer (P14784 27-551 partner, one chain of several): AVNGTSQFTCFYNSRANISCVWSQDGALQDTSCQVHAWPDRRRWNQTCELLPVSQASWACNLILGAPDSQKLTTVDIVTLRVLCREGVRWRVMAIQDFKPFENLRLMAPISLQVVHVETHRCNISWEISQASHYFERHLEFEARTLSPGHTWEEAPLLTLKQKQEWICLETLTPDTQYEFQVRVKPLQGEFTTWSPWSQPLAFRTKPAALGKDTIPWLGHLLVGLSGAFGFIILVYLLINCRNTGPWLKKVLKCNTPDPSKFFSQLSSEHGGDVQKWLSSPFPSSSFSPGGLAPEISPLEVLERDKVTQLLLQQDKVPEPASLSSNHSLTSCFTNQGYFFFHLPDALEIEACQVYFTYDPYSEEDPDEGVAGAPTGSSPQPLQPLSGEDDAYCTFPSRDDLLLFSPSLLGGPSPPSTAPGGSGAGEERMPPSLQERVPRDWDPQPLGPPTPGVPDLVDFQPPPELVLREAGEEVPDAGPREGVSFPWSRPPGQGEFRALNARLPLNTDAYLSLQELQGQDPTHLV
Chain of JAK3/JAK1 heterodimer (P31785 23-369 partner, one chain of several): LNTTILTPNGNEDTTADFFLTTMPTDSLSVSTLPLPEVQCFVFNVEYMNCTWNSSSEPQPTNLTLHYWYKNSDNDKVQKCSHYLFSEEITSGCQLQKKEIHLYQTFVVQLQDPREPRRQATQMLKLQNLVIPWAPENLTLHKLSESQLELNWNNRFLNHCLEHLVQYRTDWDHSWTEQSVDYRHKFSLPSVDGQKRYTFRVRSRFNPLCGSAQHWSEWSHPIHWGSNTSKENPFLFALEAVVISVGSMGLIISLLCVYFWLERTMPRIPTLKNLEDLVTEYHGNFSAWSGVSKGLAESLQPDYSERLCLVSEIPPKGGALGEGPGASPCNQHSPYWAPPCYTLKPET
Chain of TEL-JAK1 (P23458 875-1154 limits assumed, one chain of several): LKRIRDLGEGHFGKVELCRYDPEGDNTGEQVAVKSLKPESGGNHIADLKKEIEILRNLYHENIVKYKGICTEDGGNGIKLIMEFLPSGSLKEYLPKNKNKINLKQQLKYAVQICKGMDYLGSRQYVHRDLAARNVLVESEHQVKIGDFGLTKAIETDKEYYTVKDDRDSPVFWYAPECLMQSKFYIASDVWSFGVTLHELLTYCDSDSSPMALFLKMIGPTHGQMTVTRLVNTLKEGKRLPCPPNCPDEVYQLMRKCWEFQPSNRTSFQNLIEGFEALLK
Chain of TEL-JAK2 (O60674 840-1132 limits assumed, one chain of several): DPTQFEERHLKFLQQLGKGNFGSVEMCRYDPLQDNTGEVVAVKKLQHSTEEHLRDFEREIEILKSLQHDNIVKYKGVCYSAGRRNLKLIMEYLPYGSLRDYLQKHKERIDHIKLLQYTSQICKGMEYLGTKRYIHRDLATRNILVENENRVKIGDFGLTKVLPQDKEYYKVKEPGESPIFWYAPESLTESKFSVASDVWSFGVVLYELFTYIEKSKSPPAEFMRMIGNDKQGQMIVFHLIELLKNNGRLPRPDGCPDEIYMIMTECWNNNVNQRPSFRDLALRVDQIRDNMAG
Chain of IL-3-activated wild-type JAK2 (O60674 whole entry): as the sequence (O60674 whole entry Y931C) above, with C931Y counted along it
Chain of wild-type JAK2 (O60674 whole entry): as the sequence (O60674 whole entry Y931C) above, with C931Y counted along it
Chain of JAK2 R564Q (O60674 whole entry R564Q): as the sequence (O60674 whole entry Y931C) above, with R564Q, C931Y counted along it
Chain of JAK2 H538Q (O60674 whole entry H538Q): as the sequence (O60674 whole entry Y931C) above, with H538Q, C931Y counted along it

IC50 [1]: 181 ± 132 nM
IC50 (JAK2V617F [2]): 19 ± 13 nM
IC50 (TEL-JAK3): 2550 ± 345 nM
IC50 [3]: 43 ± 1 nM
IC50 (TEL-JAK1): 663 ± 74 nM
IC50 (TEL-JAK2): 139 ± 47 nM
SMILES: Cc1cc(Nc2nc(N[C@@H](C)c3ncc(F)cn3)ncc2Cl)n[nH]1 [AZD1480, reference compound]

Selectivity for JAK2 over JAK3, biochemical (JAK3): fourfold
IC50 (JAK3/JAK1 heterodimer): 228 ± 76 nM
IC50 (JAK2 [4]): 2 nM
SMILES: Cc1cc(Nc2ccc3ncn([C@@H]4CCc5ccc(F)cc54)c3n2)[nH]n1.Cl.Cl [Compound 1, 3-[(1R)-6-fluoro-2,3-dihydro-1H-inden-1-yl]-N-(3-methyl-1H-pyrazol-5-yl)-3H-imidazo[4,5-b]pyridin-5-amine dihydrochloride]
Change in cytotoxic T-cells, CD3+CD8a+, peripheral blood [5]: −39 (P<0.05) %
Change in cytotoxic T-cells, CD3+CD8a+, spleen [5]: −42 (P<0.05) ^d %
Percentage of T-cytotoxic cells (peripheral blood and splenic) [5]: statistically significant decrease

SMILES: Cc1cc(Nc2cc(CN3CCOCC3)c3nc(C)c(Cc4ccc(Cl)cc4F)n3n2)n[nH]1 [LY2784544, 3-(4-chloro-2-fluorobenzyl)-2-methyl-N-(5-methyl-1H-pyrazol-3-yl)-8-(morpholinomethyl)imidazo[1,2-b]pyridazin-6-amine]
Inhibition of IL-3-stimulated STAT5 phosphorylation, western blot (wild-type JAK2): marginal inhibition
Gastric- and intestine-related toxicity [6]: No gastric- and intestine-related toxicity was observed
IC50 (JAK2 [7]): 45 ± 19 nM
IC50 (JAK3/JAK1 heterodimer): 942 ± 255 nM
EC50 [8]: 113 ± 0.023 nM
Inhibition of STAT5 phosphorylation, western blot (JAK2 R564Q): effectively inhibited
TEC50, plasma concentration to inhibit 50% of STAT5 phosphorylation ([9]; 30 min after oral dosing): 699.0 ng/ml and 1.49 μM
Duration of statistically significant inhibition of STAT5 phosphorylation ([9]; single 40 mg/kg oral dose): at least 2 h
Duration of statistically significant inhibition of STAT5 phosphorylation ([9]; single 80 mg/kg oral dose): at least 6 h
TED50, dose to inhibit 50% of STAT5 phosphorylation ([9]; single oral dose, 30 min after dosing, ascitic tumor cells): 12.7 mg/kg
Inhibition of STAT5 phosphorylation, western blot (JAK2 H538Q): effectively inhibited
Spleen mass reduction ([10]; 20 mg/kg BID, 14 days): about 20%
Decrease in GFP-positive Ba/F3-JAK2V617F cells ([10]; 20 mg/kg BID, 14 days, spleen): ~50%
Reduction of the number of Ba/F3 cells expressing JAK2V617F ([10]; 20, 40 or 80 mg/kg, BID): ≥ 50%
TED50 for tumor burden reduction ([10]; oral, twice daily, 14 days, Ba/F3-JAK2V617F-GFP cells in spleen): 13.7 mg/kg
IC50 (TEL-JAK3): 4740 ± 738 nM
IC50 [3]: 55 ± 4 nM
Change in cytotoxic T-cells, CD3+CD8a+, peripheral blood [5]: No change
Change in cytotoxic T-cells, CD3+CD8a+, spleen [5]: No change
Percentage of T-cytotoxic cells (peripheral blood and splenic) [5]: did not decrease
Inhibition of STAT5 phosphorylation, western blot (JAK2V617F [11]): potently inhibited
IC50 (TEL-JAK1): 2900 ± 486 nM
Inhibition of STAT5 phosphorylation, western blot (JAK2V617F [12]): effectively inhibited
Percentage of Ba/F3-JAK2V617F-GFP-positive cells in spleen ([13]; 40 mg/kg (P=8 × 10^−4) and 80 mg/kg (P=8 × 10^−7) BID, 8 days): significantly reduced
Effect on erythroid progenitor (CD71+/Ter119+) cells ([13]; 5–80 mg/kg BID, 8 days): no effect; also recorded: did not affect
Effect on peripheral blood reticulocytes ([13]; 5–80 mg/kg BID, 8 days): no effect; also recorded: did not reduce
Effect on platelets [13]: no effect
IC50 (TEL-JAK2): 191 ± 36 nM
Inhibition of STAT5 phosphorylation, western blot (JAK2Y931C): much less potency
